Here are results for one compound from ChEMBL document CHEMBL4229525, “Anti-angiogenic and anticancer effects of baicalein derivatives based on transgenic zebrafish model” (Bioorg Med Chem, 2018).

Common to all, as to type: functional
Assay [1] concerns A549. The assay can be described thus: Induction of apoptosis in human A549 cells assessed as early apoptotic cells at 2.5 uM after 48 hrs by Annexin-V-FITC/propidium iodide staining based flow cytometry (reference value: 15.2%). Summed up:
(§1)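 A549 cells were plated at 2 × 10⁵ per well and held at 37 °C, 5% CO₂ for 24 h before compound was added. After treatment, cells were stained with annexin V-FITC plus propidium iodide for 30 min at 25 °C. Quadrants were read by flow cytometry: Q3 early apoptotic, Q2 late apoptotic.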
(In general: Flow cytometry measures light scatter and fluorescence of single cells or particles in a stream.)

Assay [2] concerns A549. The assay can be described thus: Induction of apoptosis in human A549 cells assessed as necrotic cells at 2.5 uM after 48 hrs by Annexin-V-FITC/propidium iodide staining based flow cytometry (reference value: 5.45%). The gist of the method: as §1
The subject of assay [3] is A549. In words: Induction of apoptosis in human A549 cells assessed as late apoptotic cells at 2.5 uM after 48 hrs by Annexin-V-FITC/propidium iodide staining based flow cytometry (reference value: 4.05%). The gist of the method:
as §1

Assay [4] has as its system A549. The assay can be described thus: Induction of apoptosis in human A549 cells assessed as live cells at 2.5 uM after 48 hrs by Annexin-V-FITC/propidium iodide staining based flow cytometry (reference value: 75.2%). Summed up:
as §1

On to `O=C(O)c1cc(O)c(O)c(O)c1` [GALLIC ACID], for which the Activity with A549 [1] came to 32.6%; in the assay with A549 [2] it was 6.7%; in the assay with A549 [3], 20.2%; in the assay on A549 [4] it was 39.5%.
